Assay [1] deals with Serine/threonine-protein kinase 10 (Homo sapiens, UniProt O94804). Nature of the assay: Inhibition of LOK in human HeLa cells lysate pre incubated for 15 mins followed by ADP acyl phosphate probe addition and measured after 10 mins by LC-MS/MS analysis. Type of assay: subcellular.
In a further assay the target is Ephrin type-A receptor 2 (Homo sapiens, UniProt P29317). Nature of the assay: Inhibition of EphA2 in human HeLa cells lysate at 2 uM pre incubated for 15 mins followed by ATP acyl phosphate probe addition and measured after 10 mins by LC-MS/MS analysis relative to control. The class given is subcellular. Conditions: time 25.0 min.
Assay [2] concerns the target T1, Mitogen-activated protein kinase kinase kinase 7 (Homo sapiens) (UniProt O43318).
T1 sequence (whole entry): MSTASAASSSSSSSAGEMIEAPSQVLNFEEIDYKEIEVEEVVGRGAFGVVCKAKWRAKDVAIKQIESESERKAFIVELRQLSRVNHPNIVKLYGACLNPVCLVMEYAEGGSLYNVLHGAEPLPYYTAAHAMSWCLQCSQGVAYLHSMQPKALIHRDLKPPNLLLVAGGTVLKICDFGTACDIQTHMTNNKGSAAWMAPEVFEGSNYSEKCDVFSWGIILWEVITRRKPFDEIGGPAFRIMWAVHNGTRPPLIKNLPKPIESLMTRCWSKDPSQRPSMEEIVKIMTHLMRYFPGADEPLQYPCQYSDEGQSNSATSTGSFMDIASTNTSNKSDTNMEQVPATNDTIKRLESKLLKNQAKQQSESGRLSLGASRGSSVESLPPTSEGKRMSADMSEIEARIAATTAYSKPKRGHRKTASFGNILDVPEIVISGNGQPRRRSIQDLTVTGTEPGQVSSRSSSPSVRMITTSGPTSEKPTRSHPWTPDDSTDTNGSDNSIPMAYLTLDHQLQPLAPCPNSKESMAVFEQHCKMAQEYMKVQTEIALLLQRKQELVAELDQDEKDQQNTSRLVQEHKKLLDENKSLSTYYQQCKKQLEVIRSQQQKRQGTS
The experiment in a line: Inhibition of TAK1 in human HeLa cells lysate at 10 uM pre incubated for 15 mins followed by ATP acyl phosphate probe addition and measured after 10 mins by LC-MS/MS analysis relative to control. Conditions: time 25.0 min. Type of assay: subcellular.

For assay [3], the target named is Serine/threonine-protein kinase B-raf (Homo sapiens, UniProt P15056). Nature of the assay: Inhibition of BRAF in human HeLa cells lysate at 50 uM pre incubated for 15 mins followed by ATP acyl phosphate probe addition and measured after 10 mins by LC-MS/MS analysis relative to control. Conditions: time 25.0 min. Type of assay: subcellular. The procedure, abridged:
(§1)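 KiNativ-type profiling in HeLa lysate (5 mg/mL total protein). Lysate preincubated 15 min with inhibitor at 50, 10, 2, 0.8 or 0 μM, then ATP or ADP acylphosphate probe added (5 μM final) for 10 min. Reaction stopped with urea and analysed by targeted MS, using up to four fragment ions per kinase peptide-probe conjugate. % inhibition calculated against untreated lysate. Duplicate reactions.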

The target in assay [4] is Ribosomal protein S6 kinase alpha-5 (Homo sapiens, UniProt O75582). The experiment in a line: Inhibition of MSK1 in human HeLa cells lysate pre incubated for 15 mins followed by ATP acyl phosphate probe addition and measured after 10 mins by LC-MS/MS analysis. The class given is subcellular.
In assay [5] the target is Calcium/calmodulin-dependent protein kinase type II subunit gamma (Homo sapiens, UniProt Q13555). The experiment in a line: Inhibition of CAMK2g in human HeLa cells lysate at 10 uM pre incubated for 15 mins followed by ATP acyl phosphate probe addition and measured after 10 mins by LC-MS/MS analysis relative to control. Type of assay: subcellular. Conditions: time 25.0 min. The procedure, abridged: as §1

The target in assay [6] is Cyclin-dependent kinase 9 (Homo sapiens, UniProt P50750). Nature of the assay: Inhibition of CDK9 in human HeLa cells lysate pre incubated for 15 mins followed by ATP acyl phosphate probe addition and measured after 10 mins by LC-MS/MS analysis. The class given is subcellular. The gist of the method: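 KiNativ profiling in HeLa lysate (5 mg/mL total protein). Lysate incubated 15 min with inhibitor at 50, 10, 2, 0.8 or 0 μM. ATP or ADP acylphosphate probe then added (5 μM final) and reacted 10 min. Reaction stopped with urea and analysed by targeted MS, using up to four fragment ions per kinase peptide-probe conjugate. % inhibition taken against untreated lysate. Run in duplicate.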

Assay [7] concerns the target T2, Serine/threonine-protein kinase A-Raf (Homo sapiens) (UniProt P10398).
T2 sequence (whole entry): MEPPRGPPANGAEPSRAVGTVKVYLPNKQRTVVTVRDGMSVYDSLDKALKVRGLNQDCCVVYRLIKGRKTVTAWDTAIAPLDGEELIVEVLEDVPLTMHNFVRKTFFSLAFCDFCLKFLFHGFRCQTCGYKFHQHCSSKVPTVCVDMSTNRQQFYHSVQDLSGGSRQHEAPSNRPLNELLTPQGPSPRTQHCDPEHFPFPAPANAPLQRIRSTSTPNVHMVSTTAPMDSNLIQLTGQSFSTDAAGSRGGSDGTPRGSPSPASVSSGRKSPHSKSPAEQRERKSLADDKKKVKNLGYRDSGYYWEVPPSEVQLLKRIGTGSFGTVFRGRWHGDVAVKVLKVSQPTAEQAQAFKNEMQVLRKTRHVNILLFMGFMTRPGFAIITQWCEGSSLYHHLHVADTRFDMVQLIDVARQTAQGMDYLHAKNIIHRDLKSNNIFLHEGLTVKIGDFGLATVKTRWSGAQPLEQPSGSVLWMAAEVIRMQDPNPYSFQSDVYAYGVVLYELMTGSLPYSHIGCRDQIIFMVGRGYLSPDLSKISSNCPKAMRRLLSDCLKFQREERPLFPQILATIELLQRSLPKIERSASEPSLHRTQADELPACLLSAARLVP
Nature of the assay: Inhibition of ARAF in human HeLa cells lysate at 50 uM pre incubated for 15 mins followed by ATP acyl phosphate probe addition and measured after 10 mins by LC-MS/MS analysis relative to control. The class given is subcellular. Conditions: time 25.0 min. The procedure, abridged: as §1

Assay [8] concerns the target Mitogen-activated protein kinase kinase kinase 20 (Homo sapiens, UniProt Q9NYL2). The experiment in a line: Inhibition of ZAK in human HeLa cells lysate at 2 uM pre incubated for 15 mins followed by ATP acyl phosphate probe addition and measured after 10 mins by LC-MS/MS analysis relative to control. Type of assay: subcellular. Conditions: time 25.0 min.
Assay [9] addresses T3, EKC/KEOPS complex subunit TP53RK (Homo sapiens) (UniProt Q96S44).
T3 sequence (whole entry): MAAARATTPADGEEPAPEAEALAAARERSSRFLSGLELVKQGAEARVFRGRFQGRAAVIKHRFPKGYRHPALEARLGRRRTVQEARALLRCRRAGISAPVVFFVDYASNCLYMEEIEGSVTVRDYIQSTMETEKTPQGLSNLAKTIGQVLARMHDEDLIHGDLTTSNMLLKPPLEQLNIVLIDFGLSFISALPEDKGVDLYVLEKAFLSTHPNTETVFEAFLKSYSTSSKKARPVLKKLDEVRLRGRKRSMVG
Nature of the assay: Inhibition of PRPK in human HeLa cells lysate at 2 uM pre incubated for 15 mins followed by ADP acyl phosphate probe addition and measured after 10 mins by LC-MS/MS analysis relative to control. Type of assay: subcellular. Conditions: time 25.0 min.

Assay [10] is described as follows: Inhibition of MSK1/2 in human HeLa cells lysate pre incubated for 15 mins followed by ADP acyl phosphate probe addition and measured after 10 mins by LC-MS/MS analysis. The class given is subcellular.
The next assay addresses Activated CDC42 kinase 1 (Homo sapiens, UniProt Q07912). Nature of the assay: Inhibition of TNK2 (unknown origin) assessed as remaining activity at 10 uM by ATP-competition binding assay relative to control.

Some results are limits rather than exact numbers.

Ephrin type-A receptor 2, sequence (P29317 whole entry): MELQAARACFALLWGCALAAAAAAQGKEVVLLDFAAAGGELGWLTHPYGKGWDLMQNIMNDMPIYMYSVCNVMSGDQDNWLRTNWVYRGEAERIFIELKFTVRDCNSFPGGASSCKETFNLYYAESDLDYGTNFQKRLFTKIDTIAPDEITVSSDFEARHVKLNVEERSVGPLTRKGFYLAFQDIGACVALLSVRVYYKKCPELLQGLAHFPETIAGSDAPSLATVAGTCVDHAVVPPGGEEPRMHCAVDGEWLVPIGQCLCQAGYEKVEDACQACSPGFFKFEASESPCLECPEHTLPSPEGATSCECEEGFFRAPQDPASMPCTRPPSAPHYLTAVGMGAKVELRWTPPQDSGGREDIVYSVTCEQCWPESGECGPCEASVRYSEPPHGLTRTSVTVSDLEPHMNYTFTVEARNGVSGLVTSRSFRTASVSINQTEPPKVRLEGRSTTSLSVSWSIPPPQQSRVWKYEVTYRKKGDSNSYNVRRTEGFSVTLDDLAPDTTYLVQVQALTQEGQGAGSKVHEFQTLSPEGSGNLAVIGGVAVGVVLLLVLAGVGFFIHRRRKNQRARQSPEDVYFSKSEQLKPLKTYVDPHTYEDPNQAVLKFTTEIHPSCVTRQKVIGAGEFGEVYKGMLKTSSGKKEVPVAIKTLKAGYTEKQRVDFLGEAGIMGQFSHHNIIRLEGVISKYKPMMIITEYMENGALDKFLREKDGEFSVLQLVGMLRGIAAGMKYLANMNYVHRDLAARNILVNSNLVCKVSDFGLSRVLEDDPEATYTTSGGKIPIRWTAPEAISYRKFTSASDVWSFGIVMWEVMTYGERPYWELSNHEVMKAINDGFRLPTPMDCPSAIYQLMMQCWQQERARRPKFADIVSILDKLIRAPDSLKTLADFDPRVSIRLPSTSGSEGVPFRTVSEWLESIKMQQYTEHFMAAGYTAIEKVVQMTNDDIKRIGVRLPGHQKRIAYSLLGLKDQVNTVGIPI
Ribosomal protein S6 kinase alpha-5, sequence (O75582 whole entry): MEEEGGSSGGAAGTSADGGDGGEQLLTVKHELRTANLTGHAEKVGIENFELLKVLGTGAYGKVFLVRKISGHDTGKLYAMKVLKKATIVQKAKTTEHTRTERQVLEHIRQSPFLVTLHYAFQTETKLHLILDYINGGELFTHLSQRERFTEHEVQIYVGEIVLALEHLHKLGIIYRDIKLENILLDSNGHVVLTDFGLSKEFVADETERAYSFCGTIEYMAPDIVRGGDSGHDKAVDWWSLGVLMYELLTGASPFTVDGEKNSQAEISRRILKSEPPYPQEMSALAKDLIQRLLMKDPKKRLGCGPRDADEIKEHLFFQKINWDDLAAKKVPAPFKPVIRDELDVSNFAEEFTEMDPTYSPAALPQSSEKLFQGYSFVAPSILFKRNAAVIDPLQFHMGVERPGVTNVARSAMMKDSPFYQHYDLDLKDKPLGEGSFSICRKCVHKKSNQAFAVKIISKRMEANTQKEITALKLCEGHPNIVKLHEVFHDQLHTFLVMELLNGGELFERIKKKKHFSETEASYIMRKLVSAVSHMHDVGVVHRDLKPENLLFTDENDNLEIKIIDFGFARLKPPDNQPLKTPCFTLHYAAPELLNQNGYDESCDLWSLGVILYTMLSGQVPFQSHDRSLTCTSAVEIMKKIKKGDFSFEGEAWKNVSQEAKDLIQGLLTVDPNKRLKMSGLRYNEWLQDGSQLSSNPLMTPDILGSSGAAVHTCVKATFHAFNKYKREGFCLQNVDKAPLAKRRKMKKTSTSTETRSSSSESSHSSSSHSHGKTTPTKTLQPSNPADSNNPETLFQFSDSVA
Calcium/calmodulin-dependent protein kinase type II subunit gamma, sequence (Q13555 whole entry): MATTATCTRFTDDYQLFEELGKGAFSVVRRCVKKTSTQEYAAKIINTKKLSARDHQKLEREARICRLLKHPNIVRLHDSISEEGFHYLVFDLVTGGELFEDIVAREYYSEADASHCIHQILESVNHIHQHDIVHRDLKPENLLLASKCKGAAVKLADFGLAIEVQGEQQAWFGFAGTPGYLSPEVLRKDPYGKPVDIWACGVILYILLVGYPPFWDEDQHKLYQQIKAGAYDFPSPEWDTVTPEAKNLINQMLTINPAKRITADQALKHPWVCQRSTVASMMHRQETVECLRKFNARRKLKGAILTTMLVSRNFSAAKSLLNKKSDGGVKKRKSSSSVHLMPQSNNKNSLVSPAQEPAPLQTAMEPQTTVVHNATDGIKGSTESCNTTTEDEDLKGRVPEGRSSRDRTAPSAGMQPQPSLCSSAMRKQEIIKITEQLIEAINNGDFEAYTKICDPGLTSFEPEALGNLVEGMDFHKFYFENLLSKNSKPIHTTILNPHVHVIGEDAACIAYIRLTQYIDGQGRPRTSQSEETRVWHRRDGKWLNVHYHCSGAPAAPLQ
Serine/threonine-protein kinase B-raf, sequence (P15056 whole entry, the tested form may be a part): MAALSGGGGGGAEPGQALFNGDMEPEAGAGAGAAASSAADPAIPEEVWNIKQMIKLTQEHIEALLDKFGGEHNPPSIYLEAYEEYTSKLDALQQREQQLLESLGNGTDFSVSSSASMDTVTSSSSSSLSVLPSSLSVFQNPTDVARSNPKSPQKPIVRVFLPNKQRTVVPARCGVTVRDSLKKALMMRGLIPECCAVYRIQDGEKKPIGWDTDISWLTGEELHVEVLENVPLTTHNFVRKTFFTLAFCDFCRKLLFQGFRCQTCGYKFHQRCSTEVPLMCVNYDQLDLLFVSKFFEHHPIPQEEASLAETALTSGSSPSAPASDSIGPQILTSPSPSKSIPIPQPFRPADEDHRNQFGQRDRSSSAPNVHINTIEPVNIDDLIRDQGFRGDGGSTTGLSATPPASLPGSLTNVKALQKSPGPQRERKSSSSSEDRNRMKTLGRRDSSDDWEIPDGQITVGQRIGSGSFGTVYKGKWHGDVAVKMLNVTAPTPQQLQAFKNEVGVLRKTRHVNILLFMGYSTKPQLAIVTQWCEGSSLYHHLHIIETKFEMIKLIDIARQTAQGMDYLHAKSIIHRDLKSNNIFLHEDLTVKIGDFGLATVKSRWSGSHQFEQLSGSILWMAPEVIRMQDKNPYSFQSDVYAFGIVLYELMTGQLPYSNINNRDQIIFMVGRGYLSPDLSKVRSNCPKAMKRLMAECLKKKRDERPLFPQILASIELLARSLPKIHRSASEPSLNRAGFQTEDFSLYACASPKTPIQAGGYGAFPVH
Activated CDC42 kinase 1, sequence (Q07912 whole entry, looked up): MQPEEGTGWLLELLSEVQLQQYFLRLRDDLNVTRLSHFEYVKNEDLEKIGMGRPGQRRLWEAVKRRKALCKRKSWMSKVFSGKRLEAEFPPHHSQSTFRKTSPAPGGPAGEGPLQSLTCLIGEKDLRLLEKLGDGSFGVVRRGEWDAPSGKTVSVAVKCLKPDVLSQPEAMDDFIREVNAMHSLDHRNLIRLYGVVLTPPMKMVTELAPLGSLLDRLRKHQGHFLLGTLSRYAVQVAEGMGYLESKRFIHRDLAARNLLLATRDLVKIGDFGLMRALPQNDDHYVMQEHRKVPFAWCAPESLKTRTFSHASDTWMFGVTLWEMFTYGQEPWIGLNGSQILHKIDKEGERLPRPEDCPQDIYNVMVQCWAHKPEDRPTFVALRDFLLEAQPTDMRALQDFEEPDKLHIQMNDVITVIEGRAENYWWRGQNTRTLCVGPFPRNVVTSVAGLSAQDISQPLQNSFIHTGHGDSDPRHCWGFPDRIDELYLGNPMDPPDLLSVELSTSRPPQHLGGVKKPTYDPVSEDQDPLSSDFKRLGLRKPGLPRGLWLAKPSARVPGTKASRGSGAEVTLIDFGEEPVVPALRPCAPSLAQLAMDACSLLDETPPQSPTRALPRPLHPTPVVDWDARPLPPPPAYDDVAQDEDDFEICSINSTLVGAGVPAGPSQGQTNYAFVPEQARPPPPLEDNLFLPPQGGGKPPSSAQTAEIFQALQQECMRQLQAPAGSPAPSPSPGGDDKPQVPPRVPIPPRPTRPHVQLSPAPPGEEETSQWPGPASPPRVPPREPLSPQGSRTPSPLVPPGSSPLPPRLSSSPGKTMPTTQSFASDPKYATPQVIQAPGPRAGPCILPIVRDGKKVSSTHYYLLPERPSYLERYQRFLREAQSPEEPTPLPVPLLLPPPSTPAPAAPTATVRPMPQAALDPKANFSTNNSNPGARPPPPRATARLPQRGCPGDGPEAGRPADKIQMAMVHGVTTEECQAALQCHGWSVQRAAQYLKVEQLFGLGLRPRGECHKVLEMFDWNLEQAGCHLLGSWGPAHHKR
Mitogen-activated protein kinase kinase kinase 20, sequence (Q9NYL2 2-800 limits assumed): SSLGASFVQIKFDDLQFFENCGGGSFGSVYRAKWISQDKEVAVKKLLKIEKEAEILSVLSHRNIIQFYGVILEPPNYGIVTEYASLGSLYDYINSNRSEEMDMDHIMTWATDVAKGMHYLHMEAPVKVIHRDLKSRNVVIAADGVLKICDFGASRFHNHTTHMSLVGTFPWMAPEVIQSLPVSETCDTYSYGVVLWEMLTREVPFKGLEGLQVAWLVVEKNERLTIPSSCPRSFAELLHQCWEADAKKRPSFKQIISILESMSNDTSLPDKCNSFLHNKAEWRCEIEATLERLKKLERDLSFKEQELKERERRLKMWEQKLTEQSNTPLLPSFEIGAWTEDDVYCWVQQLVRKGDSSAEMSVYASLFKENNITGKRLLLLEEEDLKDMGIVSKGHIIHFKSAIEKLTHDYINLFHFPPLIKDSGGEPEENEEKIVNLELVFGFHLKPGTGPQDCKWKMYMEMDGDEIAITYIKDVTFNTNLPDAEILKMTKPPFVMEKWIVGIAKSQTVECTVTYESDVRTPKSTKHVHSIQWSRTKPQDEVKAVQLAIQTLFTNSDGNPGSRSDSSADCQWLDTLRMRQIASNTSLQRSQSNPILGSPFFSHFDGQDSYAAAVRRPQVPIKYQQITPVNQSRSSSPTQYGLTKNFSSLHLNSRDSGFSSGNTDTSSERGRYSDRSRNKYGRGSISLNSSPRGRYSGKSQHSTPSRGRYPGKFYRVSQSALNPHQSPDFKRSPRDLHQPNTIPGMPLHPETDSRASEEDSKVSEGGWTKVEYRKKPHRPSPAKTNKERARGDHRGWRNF

In the case of `CCOc1cc(N2CCC(O)CC2)ccc1Nc1ncc2c(n1)N(C)c1ccccc1C(=O)N2C`, the 50% inhibitory concentration (IC50) in assay [1], in assay [4], in assay [6] and in [10] was > 50 µM in each case. The inhibition (in general, the drop in the measured response relative to a control, in per cent) is -7.6% on Ephrin type-A receptor 2; 21.2% in assay [2]; 8% in assay [3]; -8.6% in [5]; 4.3% in [7]; 31.5% in [8]. Also, in [9], the inhibition came out at 23.1%. Further, the Activity at Activated CDC42 kinase 1 stood at 17%.

The record behind these values is ChEMBL document CHEMBL5661979, “Pharmacological inhibition of BMK1 suppresses tumor growth through promyelocytic leukemia protein” (Cancer Cell, 2010).
